Reference: ChEMBL document CHEMBL3580634, “Discovery of a high affinity and selective pyridine analog as a potential positron emission tomography imaging agent for cannabinoid type 2 receptor” (J Med Chem, 2015)

What was measured:
[1] = biological target: Cannabinoid receptor 2 (Mus musculus, UniProt P47936); assay: Displacement of [3H]CP-55,940 from mouse CB2 receptor expressed in CHO cell membranes
How it was run: (§1)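 Membranes from CHO cells expressing human or murine CB2 were incubated with [3H]CP-55,940 in 50 mM Tris, 5 mM MgCl2, 2.5 mM EGTA, 0.1% fatty-acid-free BSA, pH 7.4, 1 h at 30 °C with shaking. Reaction stopped by filtration through PEI-coated GF/B. Ki from nonlinear regression using saturation-derived Kd. Ten concentrations in triplicate.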

[2] = biological target: Cannabinoid receptor 1 (Homo sapiens, UniProt P21554); assay: Activity at human CB1 receptor expressed in CHO cells assessed as cAMP accumulation incubated for 30 mins by time-resolved FRET assay; assay type: functional, cell-based
How it was run: (§2)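 CHO cells expressing human CB1 or CB2 were seeded 1 day before in DMEM/HT supplement/10% FCS. Medium was replaced with Krebs Ringer bicarbonate buffer containing 1 mM IBMX, 30 min at 30 °C, then compound added for 30 min at 30 °C. cAMP was read by time-resolved FRET (cAMP-Nano-TRF kit) against a standard curve from 10 μM to 0.13 nM. Ten concentrations in triplicate, single experiment.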

[3] = Lipophilicity, log D of the compound in n-octanol/phosphate buffer pH 7.4 by shake flask method; assay type: physicochemical
[4] = biological target: T1, Cannabinoid receptor 2 (Homo sapiens, UniProt P34972); assay: Displacement of [3H]CP-55,940 from human CB2 receptor expressed in CHO cell membranes; how it was run: as §1
[5] = biological target: T1, Cannabinoid receptor 2; assay: Activity at human CB2 receptor expressed in CHO cells assessed as cAMP accumulation incubated for 30 mins by time-resolved FRET assay; assay type: functional, cell-based; how it was run: as §2
[6] = tested on: Small intestine; assay: Biodistribution in Wistar rat small intestine at 6 to 10 MBq, iv measured after 15 mins by gamma counting method; assay type: ADME, organism-based; settings: in vivo, 0.25 h
How it was run: (§3)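 Male Wistar rats (5 weeks old) received 6–10 MBq (0.03–0.05 nmol) tracer via tail vein. For blocking, 1.5 mg/kg blocker was given iv shortly before the tracer (n = 3). Rats were decapitated under isoflurane at 15 min pi. Organs were weighed and gamma-counted, expressed as normalized %ID/g tissue (per 1 kg body weight). One baseline animal was excluded for paravenous injection.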

[7] = Stability in rat plasma assessed as intact compound remaining at 4 MBq at 37 degC incubated for 5 to 20 mins by radio-TLC method; assay type: ADME, cell-free; settings: read-out: Stability
How it was run: (§4)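 Mouse, rat or human plasma was incubated with formulated radiotracer (4 MBq) at 37 °C with shaking. Aliquots taken at 5, 10, 15 and 20 min were quenched with ice-cold acetonitrile and centrifuged. Supernatant was analysed by radio-TLC in hexane/EtOAc (1:1).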

[8] = tested on: Liver; assay: Biodistribution in Wistar rat liver at 6 to 10 MBq, iv measured after 15 mins by gamma counting method; assay type: ADME, organism-based; settings: in vivo, 0.25 h; how it was run: as §3
[9] = tested on: Spleen; assay: Biodistribution in Wistar rat spleen at 11 to 18 MBq, iv measured during first 10 mins by PET/CT imaging method; assay type: ADME, organism-based; settings: in vivo
How it was run: (§5)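 Isoflurane-anaesthetized male Wistar rats received 11–18 MBq (0.06–0.09 nmol) tracer via tail vein. Dynamic PET ran 60 min from injection, then CT. For displacement, 1.5 mg/kg blocker was given iv 10 min after tracer; 2 rats per condition. Temperature held at 37 °C. Reconstruction by 2D-OSEM without attenuation correction. Uptake given as SUV.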

[10] = Drug metabolism in Wistar rat urine assessed as hydrophilic radio-metabolites level at 48 MBq, iv measured after 5 to 20 mins by radio-TLC method; assay type: ADME, organism-based; settings: in vivo
How it was run: (§6)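 After iv tracer, rat plasma was taken at 5, 10 and 20 min. Urine and brain were collected at 20 min sacrifice. Plasma was separated at 5000g, 5 min, 4 °C. Proteins in plasma, urine and PBS brain homogenate were precipitated with cold acetonitrile and centrifuged. Supernatants were run by radio-TLC in hexane/EtOAc (1:1), reported as % of total activity.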

[11] = tested on: Spleen; assay: Biodistribution in mouse spleen at 0.2 nM incubated for 15 mins in presence of 5 uM CB2 ligand GW405833 by autoradiography; assay type: ADME; settings: 0.25 h, 0.0002 µM
How it was run: (§7)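 Mouse or rat spleen cryosections (20 μm) were thawed on ice and preconditioned in 50 mM Tris/HCl, 5% BSA, pH 7.4, then incubated 15 min at rt with 0.2 nM radioligand, alone or with 5 μM blocker. Washed in Tris/HCl with 1% BSA and 5% EtOH (2 × 2 min) and water on ice, then exposed 30 min to phosphor imager plates.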

[12] = tested on: Spleen; assay: Biodistribution in mouse spleen at 0.2 nM incubated for 15 mins by autoradiography; assay type: ADME; settings: 0.25 h, 0.0002 µM; how it was run: as §7
[13] = tested on: Spleen; assay: Biodistribution in Wistar rat spleen at 11 to 18 MBq, iv treated with 1.5 mg/kg CB2 ligand GW405833 injected 10 mins after compound dosing by PET/CT imaging method; assay type: ADME, organism-based; settings: in vivo; how it was run: as §5
[14] = tested on: Spleen; assay: Biodistribution in rat spleen at 0.2 nM incubated for 15 mins by autoradiography; assay type: ADME; settings: 0.25 h, 0.0002 µM; how it was run: as §7
[15] = tested on: Brain; assay: Biodistribution in Wistar rat brain at 6 to 10 MBq, iv measured after 15 mins by gamma counting method; assay type: ADME, organism-based; settings: in vivo, 0.25 h; how it was run: as §3
[16] = Biodistribution in Wistar rat plasma assessed as intact parent tracer level at 48 MBq, iv measured after 10 mins by radio-TLC method; assay type: ADME, organism-based; settings: read-out: Drug uptake; how it was run: as §6
[17] = tested on: Spleen; assay: Biodistribution in Wistar rat spleen at 11 to 18 MBq, iv treated with 1.5 mg/kg CB2 ligand GW405833 injected 10 mins after compound dosing and measured 15 mins after GW405833 dosing by PET/CT imaging method; assay type: ADME, organism-based; settings: in vivo, 0.25 h; how it was run: as §5
[18] = tested on: Brain; assay: Biodistribution in brain of mouse model of LPS-induced neuroinflammation at 10 to 27 MBq, iv treated with 10 mg/kg LPS 5 days before PET scan by PET imaging method; assay type: ADME, organism-based; settings: in vivo, 120 h
How it was run: (§8)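 Male CD-1 mice got 10 mg/kg LPS (E. coli O111:B4) or saline ip 5 days before PET. Under isoflurane, 10–27 MBq tracer was injected via tail vein, with 60 min PET then CT. For blocking, 2.0 mg/kg blocker or vehicle was given sc 30 min before tracer. Whole-brain ROI was taken on an MRI T2 template, expressed as SUV; n = 2 per condition.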

[19] = tested on: Spleen; assay: Biodistribution in Wistar rat spleen at 6 to 10 MBq, iv treated with 1.5 mg/kg CB2 ligand GW405833 injected 1 mins after compound dosing by gamma counting method; assay type: ADME, organism-based; settings: in vivo
[20] = Lipophilicity, log D of the radio-labeled compound in n-octanol/phosphate buffer pH 7.4 by shake flask method; assay type: physicochemical
How it was run: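 Formulated radiotracer (8 MBq) was added to n-octanol and phosphate buffer pH 7.4, each presaturated with the other, shaken 15 min and centrifuged 5000g 5 min. Radioactivity in both phases was gamma-counted and D taken as their ratio; n = 5.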

[21] = Stability in mouse plasma assessed as intact compound remaining at 4 MBq at 37 degC incubated for 5 to 20 mins by radio-TLC method; assay type: ADME, cell-free; settings: read-out: Stability; how it was run: as §4
[22] = tested on: Brain; assay: Biodistribution in Wistar rat brain at 48 MBq, iv measured after 20 mins by radio-TLC method; assay type: ADME, organism-based; settings: in vivo
[23] = tested on: Spleen; assay: Biodistribution in rat spleen at 0.2 nM incubated for 15 mins in presence of 5 uM CB2 ligand GW405833 by autoradiography; assay type: ADME; settings: 0.25 h, 0.0002 µM; how it was run: as §7
[24] = tested on: Brain; assay: Biodistribution in brain of mouse model of LPS-induced neuroinflammation at 10 to 27 MBq, iv treated with 2 mg/kg CB2 ligand GW405833 injected 30 mins before PECT acquisition by PET imaging method; assay type: ADME, organism-based; settings: in vivo, 0.5 h; how it was run: as §8
[25] = Biodistribution in Wistar rat plasma assessed as intact parent tracer level at 48 MBq, iv measured after 20 mins by radio-TLC method; assay type: ADME, organism-based; settings: read-out: Drug uptake; how it was run: as §6
[26] = Biodistribution in Wistar rat plasma assessed as intact parent tracer level at 48 MBq, iv measured after 5 mins by radio-TLC method; assay type: ADME, organism-based; settings: read-out: Drug uptake; how it was run: as §6
[27] = tested on: Spleen; assay: Biodistribution in Wistar rat spleen at 11 to 18 MBq, iv measured after 10 mins by PET/CT imaging method; assay type: ADME, organism-based; settings: in vivo; how it was run: as §5
[28] = tested on: Plasma; assay: Stability in human plasma assessed as compound degradation at 4 MBq at 37 degC […] by radio-TLC method; assay type: ADME, cell-free; settings: 40 min
[29] = biological target: T1, Cannabinoid receptor 2; assay: Binding affinity to human CB2 receptor
How it was run: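 Competition binding with [³H]CP-55,940 on membranes from CHO cells expressing human CB2. Buffer: 50 mM Tris, 5 mM MgCl₂, 2.5 mM EGTA, 0.1% fatty-acid-free BSA, pH 7.4. Incubated 1 h at 30 °C with shaking, then rapid filtration through 0.5% polyethylenimine-coated filters. Ki from nonlinear regression, using Kd from saturation experiments. Single experiment, triplicates, 10 concentrations.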

[30] = Ratio of drug level in brain to plasma in ip dosed rat; assay type: ADME, organism-based; settings: read-out: BPR
[31] = Drug level in brain of ip dosed rat after 1 hr; assay type: ADME, organism-based; settings: read-out: Drug uptake

Cannabinoid receptor 2 (Mus musculus, UniProt P47936), sequence (P47936 whole entry): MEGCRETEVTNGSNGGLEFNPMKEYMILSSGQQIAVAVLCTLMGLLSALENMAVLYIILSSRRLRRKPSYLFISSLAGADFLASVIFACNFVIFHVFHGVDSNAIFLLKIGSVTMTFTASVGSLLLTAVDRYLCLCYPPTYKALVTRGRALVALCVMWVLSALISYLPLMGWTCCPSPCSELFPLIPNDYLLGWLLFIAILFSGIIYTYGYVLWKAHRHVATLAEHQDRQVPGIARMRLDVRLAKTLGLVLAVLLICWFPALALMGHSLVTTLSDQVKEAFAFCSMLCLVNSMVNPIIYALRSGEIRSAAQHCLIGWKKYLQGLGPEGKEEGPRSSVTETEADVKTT
Cannabinoid receptor 1, sequence (P21554 whole entry, looked up): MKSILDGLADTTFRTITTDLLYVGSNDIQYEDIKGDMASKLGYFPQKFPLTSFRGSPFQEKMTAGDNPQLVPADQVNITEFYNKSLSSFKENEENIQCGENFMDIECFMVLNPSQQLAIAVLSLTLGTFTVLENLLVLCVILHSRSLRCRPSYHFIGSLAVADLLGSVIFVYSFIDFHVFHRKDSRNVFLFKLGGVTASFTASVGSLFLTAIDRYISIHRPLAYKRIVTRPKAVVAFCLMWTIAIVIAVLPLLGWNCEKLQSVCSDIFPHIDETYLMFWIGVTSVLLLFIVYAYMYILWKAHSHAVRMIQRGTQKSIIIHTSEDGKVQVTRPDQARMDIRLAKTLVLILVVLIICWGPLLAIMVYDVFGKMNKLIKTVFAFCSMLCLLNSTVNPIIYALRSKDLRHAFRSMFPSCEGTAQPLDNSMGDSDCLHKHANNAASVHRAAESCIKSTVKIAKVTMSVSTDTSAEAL
T1 sequence (P34972 whole entry): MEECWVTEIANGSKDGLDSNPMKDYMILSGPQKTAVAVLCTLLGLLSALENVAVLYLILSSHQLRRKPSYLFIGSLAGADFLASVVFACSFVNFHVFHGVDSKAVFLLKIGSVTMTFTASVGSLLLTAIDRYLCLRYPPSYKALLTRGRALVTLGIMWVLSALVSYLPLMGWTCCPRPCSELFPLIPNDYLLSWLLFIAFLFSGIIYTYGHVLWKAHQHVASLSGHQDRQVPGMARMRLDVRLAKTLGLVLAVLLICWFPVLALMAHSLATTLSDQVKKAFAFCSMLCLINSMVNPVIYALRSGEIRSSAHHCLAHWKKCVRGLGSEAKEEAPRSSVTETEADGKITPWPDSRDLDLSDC

## CCC(CC)(NC(=O)c1ccc(N2CC(OC)C2)c(OCC2CC2)n1)C(=O)NCCCF
[1]
  Ki: 5260 nM
[2]
  EC50: > 10000 nM
[3]
  logD: 3.67
[4]
  Ki: 2060 nM

## COCCOCC(C)(C)c1cc(NC(=O)c2ccc(C3CCCC3)c(OCC3CC3)n2)on1
[1]
  Ki: 12.7 nM
[2]
  EC50: > 10000 nM
[4]
  Ki: 294 nM

## CCC(CC)(NC(=O)c1ccc(N2CC(F)(F)C2)c(OCC2CC2)n1)C(=O)NC
[1]
  Ki: 245 nM
[2]
  EC50: > 10000 nM
[5]
  EC50: 4.3 nM
[3]
  logD: 3.76
[4]
  Ki: 179 nM

## CCOC(=O)C(CC)(CC)NC(=O)c1ccc(C2CCCC2)c(OCC2CC2)n1
[1]
  Ki: 38.5 nM
[2]
  EC50: > 10000 nM
[5]
  EC50: 2.9 nM
[4]
  Ki: 16.2 nM

## CC(C)(NC(=O)c1ccc(N2CC(F)(F)C2)c(OCC2CC2)n1)c1nnc(C2CC2)o1
[1]
  Ki: > 10000 nM
[2]
  EC50: > 10000 nM
[5]
  EC50: > 10000 nM
[4]
  Ki: > 10000 nM

## CCOC(=O)C(CC)(CC)NC(=O)c1ccc(N2CC(O[11CH3])C2)c(OCC2CC2)n1
[6]
  Drug uptake: Active
[7]
  remaining at 4 MBq: 86%
[8]
  Drug uptake: Active
[9]
  Drug uptake: Active
[10]
  Drug metabolism: metabolite_detected
[11]
  Drug uptake: Not Active
[12]
  Drug uptake: Active
[13]
  Drug uptake: Not Active
[14]
  Drug uptake: Active
[15]
  Drug uptake: Not Active
[16]
  remaining at 10 min: 37%
[17]
  Drug uptake: Not Active
[18]
  Drug uptake: Active
[19]
  Drug uptake: Not Active
[20]
  logD: 1.94
[21]
  remaining at 4 MBq: 84%
[22]
  Drug uptake: Not Active
[23]
  Drug uptake: Not Active
[24]
  Drug uptake: Not Active
[25]
  remaining at 20 min: 21%
[26]
  remaining at 5 min: 51%
[27]
  Drug uptake: Not Active
[3]
  logD: 1.94
[28]
  Stability: Stable
[4]
  Ki: 2.5 nM

## CC(C)(Cc1nnc(-c2ccc(F)cc2)o1)NC(=O)c1ccc(C2CCCC2)c(OCC2CC2)n1
[1]
  Ki: 403 nM
[2]
  EC50: > 10000 nM
[4]
  Ki: 416 nM

## COc1ccc2c(c1)c(CCN1CCOCC1)c(C)n2C(=O)c1cccc(Cl)c1Cl
[29]
  Ki: 3.9 nM
[30]
  Kp: 5
[31]
  concentration at 1 h: > 100 nM

## CCC(CC)(NC(=O)c1ccc(N2CC(OC)C2)c(OCC2CC2)n1)C(=O)NC
[1]
  Ki: 60.4 nM
[2]
  EC50: > 10000 nM
[3]
  logD: 3.18
[4]
  Ki: 170 nM

## CCC(CC)(NC(=O)c1ccc(N2CC(OC)C2)c(OCC2CC2)n1)C(=O)NCCF
[1]
  Ki: 421 nM
[2]
  EC50: > 10000 nM
[5]
  EC50: 281 nM
[3]
  logD: 3.43
[4]
  Ki: 902 nM

## CC(C)(Cc1nnc(-c2ccc(F)cc2)o1)NC(=O)c1ccc(N2CC(F)(F)C2)c(OCC2CC2)n1
[1]
  Ki: 1050 nM
[2]
  EC50: > 10000 nM
[4]
  Ki: 3030 nM
